Results gathered from unrelated publications.
Protocols differ between the studies behind these lines.
Target: Glycogen synthase kinase-3 beta (GSK3B, Homo sapiens, UniProt P49841)
Mode: inhibitor

The inhibition of `CN(C)C1CCN(CC#Cc2nn(C3CCCC3)c3nc(NCc4ccccc4)ncc23)C1` (centres unmarked) is reported as -1% (enzyme activity; FRET; 1 µM).
With `CCCCNc1ncc2c(-c3ccc(F)cc3)nn(C[C@H]3CC[C@H](N)CC3)c2n1` the inhibition was 4.2% (target engagement in cells; chemoproteomics; 20 mM).
`C=CC(=O)Nc1cc(Nc2nccc(Nc3cc(Cl)c(F)cc3C(C)(C)O)n2)c(OC)cc1N1CC[C@@H](N(C)C)C1` gave an inhibition of 9% (enzyme activity; 1 µM).
With `COc1ccc(-c2nc3ccc(C4=NNC(=O)CC4C)cc3[nH]2)cc1` (centres unmarked) the inhibition was 21.5% (enzyme activity; ADP detection; 100 µM).
With `COc1cc2ncnc(Nc3ccc(Oc4ccccc4)c(C)c3C)c2cc1OC` the inhibition was 4% (enzyme activity; 1 µM).
`CSc1nc(C)c(-c2ccnc(Nc3ccc(N4CCOCC4)cc3)c2)[nH]1` gave an inhibition of 5.7% (enzyme activity; 10 µM).
For `CCN(CC)CCNC(=O)c1c(C)[nH]c(/C=C2\C(=O)Nc3ccc(F)cc32)c1C`, the inhibition was -4% (enzyme activity; 0.3 µM).
`Cc1nc(-c2ccc(OCC(C)C)c(C#N)c2)sc1C(=O)O` has an inhibition of 66.9% (enzyme activity; ADP detection; 100 µM).
The inhibition of `CN(c1ncccc1CNc1nc(Nc2ccc3c(c2)CC(=O)N3)ncc1C(F)(F)F)S(C)(=O)=O` is reported as 92.7% (enzyme activity; 1 µM).
The inhibition of `Nc1nc(Nc2ccc(S(N)(=O)=O)cc2)sc1C(=O)c1ccccc1[N+](=O)[O-]` is reported as 60 to 66% (enzyme activity; 0.1 µM).
`O=C1CN(/N=C/c2ccc(-c3ccc([N+](=O)[O-])cc3)o2)C(O)=N1` has an inhibition of 31.2% (enzyme activity; ADP detection; 100 µM).
`COc1cccc2c(NCc3ccccc3)nc(-n3c(N)nc4ccccc43)nc12` has an inhibition of 1% (target engagement in cells; chemoproteomics; 20 mM).
`COc1ccc2c(c1)O[C@H]1c3ccc(OC)cc3OC[C@@H]21` gave an inhibition of 32.9% (enzyme activity; ADP detection; 100 µM).
`CS(=O)(=O)Nc1cccc(-c2csc(NC(=O)CSc3nc4nccnc4c(=O)n3CCc3ccccc3)n2)c1` gave an inhibition of 2% (enzyme activity; 10 µM).
